The nature of data set [1]: Drug uptake in human PC3 cells xenografted mouse tumor at 3.7 MBq, iv by micro PET imaging in presence of RGD and BBN. It is filed as ADME, organism-based, Neoplasm, PC-3. Particulars: in vivo. The essentials:
(§1)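 PC-3 tumor-bearing mice were co-injected i.v. with 3.7 MBq tracer and a blocking dose of c(RGDyK) (10 mg/kg), Aca-BBN(7–14) (15 mg/kg), or both. A 5-min static microPET scan was taken at 1 h pi (n = 3), and ROI-derived %ID/g was measured on decay-corrected coronal images.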

In data set [2] the test system is PC-3. The experiment in a line: Cellular uptake in human PC3 cells after 120 mins. It is filed as ADME, cell-based. Particulars: pc-3, 2 h. The essentials: (§2)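 PC-3 cells were seeded at 5×10^5 per well and left overnight, then PBS-rinsed and incubated with ~0.3 μCi/well radiotracer in culture medium at 37 or 4 °C for 15–120 min. Cells were washed with chilled PBS, trypsinized and γ-counted. Uptake is % of added radioactivity; two experiments, triplicate wells.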

A short description of data set [3]: Ratio of drug uptake in tumor to muscle from human PC3 cells xenografted mouse at 3.7 MBq, iv after 120 mins by micro PET imaging. It is filed as ADME, organism-based, PC-3. Conditions: in vivo, 2 h. Put shortly:
(§3)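 Tumor/nontumor ratios were calculated from ROI-derived %ID/g on decay-corrected 5-min static microPET scans at 2 h after ~3.7 MBq i.v. tracer in PC-3 xenograft nude mice (n = 4).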

The test system of data set [4] is Liver. As to the kind of experiment: Drug uptake in human PC3 cells xenografted mouse liver at 3.7 MBq, iv after 30 mins by micro PET imaging. It is filed as ADME, organism-based, PC-3. Particulars: in vivo, 0.5 h. The essentials:
(§4)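 PC-3 xenograft nude mice (tumors 100–300 mm³) were given ~3.7 MBq (100 μCi) i.v. by tail vein under isoflurane. Static 5-min scans were taken at 30 min, 1 and 2 h (n = 4), plus a 35-min dynamic scan starting 1 min pi in one mouse. Images were OSEM-reconstructed without attenuation correction. Tumor and organ %ID/g came from ROIs on decay-corrected coronal images, assuming 1 g/mL density.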

The next data set concerns Kidney. As to the kind of experiment: Biodistribution in human PC3 cells xenografted athymic nude mouse kidney at 0.74 MBq, iv after 1 hr. It is filed as ADME, organism-based, PC-3. Particulars: in vivo. The essentials:
(§5)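 PC-3 human prostate carcinoma cells were grown in F-12K with 10% FBS, and 5×10^6 cells were injected s.c. into the right front flank of male athymic nude mice. Each mouse received 0.74 MBq (20 μCi) tracer and was sacrificed at 1 h pi. Tissues were wet-weighed and γ-counted against an injectate aliquot. Values are %ID/g normalized to 20 g body mass, mean ± SD, n = 4.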

The test system of the next data set is Bone. As to the kind of experiment: Biodistribution in human PC3 cells xenografted athymic nude mouse bone at 0.74 MBq, iv after 1 hr. It is filed as ADME, organism-based, Bone element, PC-3. Conditions: in vivo. Put shortly:
as §5

Data set [5] can be described thus: Drug uptake in human PC3 cells xenografted mouse tumor at 3.7 MBq, iv after 60 mins by micro PET imaging. It is filed as ADME, organism-based, Neoplasm, PC-3. Particulars: in vivo, 1 h. Put shortly:
as §4

The next data set concerns Spleen. The experiment in a line: Biodistribution in human PC3 cells xenografted athymic nude mouse spleen at 0.74 MBq, iv after 1 hr. It is filed as ADME, organism-based, PC-3. Conditions: in vivo. Put shortly: as §5
Data set [6] in a line: Drug uptake in human PC3 cells xenografted mouse tumor at 3.7 MBq, iv after 30 mins by micro PET imaging. It is filed as ADME, organism-based, Neoplasm, PC-3. Particulars: in vivo, 0.5 h. The essentials: as §4
The nature of data set [7]: Drug uptake in human PC3 cells xenografted mouse tumor at 3.7 MBq, iv by micro PET imaging in presence of BBN. Particulars: in vivo. It is filed as ADME, organism-based, Neoplasm, PC-3. The essentials: as §1
The test system of data set [8] is PC-3. As to the kind of experiment: Cellular uptake in human PC3 cells after 60 mins. It is filed as ADME, cell-based. Conditions: pc-3, 1 h. The essentials: as §2
For the next data set, the system named is Heart. As to the kind of experiment: Biodistribution in human PC3 cells xenografted athymic nude mouse heart at 0.74 MBq, iv after 1 hr. It is filed as ADME, organism-based, PC-3. Conditions: in vivo. Put shortly: as §5
The test system of data set [9] is PC-3. As to the kind of experiment: Inhibition of cellular uptake in human PC3 cells after 60 mins in presence of BBN. Conditions: pc-3, 1 h.
A short description of data set [10]: Drug uptake in human PC3 cells xenografted mouse tumor at 3.7 MBq, iv after 5 mins by micro PET imaging. Particulars: in vivo. It is filed as ADME, organism-based, Neoplasm, PC-3. Put shortly:
as §4

Data set [11] is described as follows: Ratio of drug uptake in tumor to liver from human PC3 cells xenografted mouse at 3.7 MBq, iv after 120 mins by micro PET imaging. It is filed as ADME, organism-based, PC-3. Conditions: in vivo, 2 h. Put shortly:
as §3

Data set [12] can be described thus: Ratio of drug uptake in tumor to blood from human PC3 cells xenografted mouse at 3.7 MBq, iv after 120 mins by micro PET imaging. Particulars: tumour, 2 h. It is filed as ADME, organism-based, PC-3. Put shortly:
as §3

Data set [13] can be described thus: Ratio of drug uptake in tumor to kidneys from human PC3 cells xenografted mouse at 3.7 MBq, iv after 120 mins by micro PET imaging. It is filed as ADME, organism-based, PC-3. Particulars: in vivo, 2 h. Put shortly:
as §3

The next data set relates to Muscle tissue. The experiment in a line: Biodistribution in human PC3 cells xenografted athymic nude mouse muscle at 0.74 MBq, iv after 1 hr. Conditions: in vivo. It is filed as ADME, organism-based, PC-3. The essentials: as §5
Data set [14] in a line: Drug uptake in human PC3 cells xenografted mouse tumor at 3.7 MBq, iv by micro PET imaging in presence of RGD. It is filed as ADME, organism-based, Neoplasm, PC-3. Conditions: in vivo. The essentials: as §1
Data set [15] concerns PC-3. The experiment in a line: Cellular uptake in human PC3 cells after 15 mins. It is filed as ADME, cell-based. Particulars: pc-3, 0.25 h. Put shortly:
as §2

Data set [16] is described as follows: Drug uptake in human PC3 cells xenografted mouse tumor at 3.7 MBq, iv after 15 mins by micro PET imaging. It is filed as ADME, organism-based, Neoplasm, PC-3. Particulars: in vivo, 0.25 h. The essentials:
as §4

Data set [17] in a line: Biodistribution in human PC3 cells xenografted athymic nude mouse tumor at 0.74 MBq, iv after 1 hr. It is filed as ADME, organism-based, Neoplasm, PC-3. Particulars: in vivo. Put shortly: as §5
Data set [18] relates to PC-3. As to the kind of experiment: Inhibition of cellular uptake in human PC3 cells after 60 mins in presence of RGD and BBN. Particulars: pc-3, 1 h.
Data set [19] relates to PC-3. As to the kind of experiment: Cellular uptake in human PC3 cells after 30 mins. It is filed as ADME, cell-based. Particulars: pc-3, 0.5 h. The essentials: as §2
Another data set relates to Blood. As to the kind of experiment: Biodistribution in human PC3 cells xenografted athymic nude mouse blood at 0.74 MBq, iv after 1 hr. It is filed as ADME, organism-based, PC-3. Conditions: in vivo. The essentials: as §5
The test system of data set [20] is Liver. The experiment in a line: Biodistribution in human PC3 cells xenografted athymic nude mouse liver at 0.74 MBq, iv after 1 hr. It is filed as ADME, organism-based, PC-3. Conditions: in vivo. Put shortly:
as §5

Data set [21] in a line: Drug uptake in human PC3 cells xenografted mouse tumor at 3.7 MBq, iv after 120 mins by micro PET imaging. Conditions: in vivo, 2 h. It is filed as ADME, organism-based, Neoplasm, PC-3. Put shortly:
as §4

For data set [22], the system named is PC-3. As to the kind of experiment: Inhibition of cellular uptake in human PC3 cells after 60 mins in presence of RGD. Particulars: pc-3, 1 h.
Data set [23] deals with Gastrin-releasing peptide receptor (Homo sapiens) (UniProt P30550). The experiment in a line: Displacement of [125I][Tyr4]BBN form gastrin-releasing peptide receptor in human PC3 cells.
Chain of Gastrin-releasing peptide receptor (Homo sapiens) (P30550 whole entry, looked up): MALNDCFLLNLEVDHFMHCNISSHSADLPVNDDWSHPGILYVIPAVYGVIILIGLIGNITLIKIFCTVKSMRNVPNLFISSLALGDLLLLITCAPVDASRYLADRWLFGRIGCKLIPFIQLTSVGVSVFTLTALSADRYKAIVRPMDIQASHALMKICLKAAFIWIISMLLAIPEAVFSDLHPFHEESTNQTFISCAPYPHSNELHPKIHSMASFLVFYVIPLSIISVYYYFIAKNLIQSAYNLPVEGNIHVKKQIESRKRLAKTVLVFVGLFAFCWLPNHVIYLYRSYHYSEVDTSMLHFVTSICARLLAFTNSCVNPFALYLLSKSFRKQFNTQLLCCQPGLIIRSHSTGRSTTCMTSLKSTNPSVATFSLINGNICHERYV

Take `CSCC[C@@H](NC(=O)[C@H](CC(C)C)NC(=O)[C@@H](Cc1c[nH]cn1)NC(=O)CNC(=O)[C@H](NC(=O)[C@H](C)NC(=O)[C@@H](Cc1c[nH]c2ccccc12)NC(=O)[C@H](CCC(N)=O)NC(=O)CCCCCNC(=O)CC[C@H](NC(=O)COCCOCCOCCNC(=O)c1ccc([18F])cc1)C(=O)NCCCC[C@H]1NC(=O)[C@@H](CCCNC(=N)N)NC(=O)CNC(=O)[C@@H](CC(=O)O)NC(=O)[C@H](Cc2ccc(O)cc2)NC1=O)C(C)C)C(N)=O`: the Drug uptake in data set [1] is recorded as 0.43 % ID/g; with PC-3 [2], 6.65%; in the data set on Liver [4], 2 % ID/g; with Kidney, 4.87 % ID/g; in the data set with Bone it was 2 % ID/g; in data set [5], 4.41 % ID/g. Moreover, the Drug uptake is reported as 2 % ID/g in the data set on Spleen; 6.35 % ID/g in data set [6]; 1.58 % ID/g in [7]; 5.87% in the data set with PC-3 [8]; 2 % ID/g in the data set with Heart; 3.54 % ID/g in data set [10]. Besides, the Drug uptake in the data set with Muscle tissue came out at 2 % ID/g; in [14] it was 2.19 % ID/g; in the data set on PC-3 [15] it was 4.72%; in data set [16], 4.86 % ID/g; in data set [17], 4 % ID/g; with PC-3 [19] it was 5.51%. Also, the values for the Drug uptake (in the data set with Blood; in the data set with Liver [20]; in [21]) were 2 % ID/g, 2 % ID/g and 2.88 % ID/g, respectively. For the same compound, the Ratio was 10.54 in data set [3], 6.43 in data set [11], 8.1 in [12] and 1.44 in data set [13]. Further, the Inhibition was found to be 83.67% in the data set with PC-3 [9], 91.97% in the data set on PC-3 [18] and 17.55% in the data set with PC-3 [22].
The compound `CSCC[C@H](NC(=O)[C@H](CC(C)C)NC(=O)[C@H](Cc1c[nH]cn1)NC(=O)CNC(=O)[C@@H](NC(=O)[C@H](C)NC(=O)[C@H](Cc1c[nH]c2ccccc12)NC(=O)[C@H](CCC(N)=O)NC(=O)CCCCCNC(=O)CC[C@H](NC(=O)COCCOCCOCCN)C(=O)NCCCC[C@@H]1NC(=O)[C@H](CCCNC(=N)N)NC(=O)CNC(=O)[C@H](CC(=O)O)NC(=O)[C@@H](Cc2ccc(O)cc2)NC1=O)C(C)C)C(N)=O` returned an IC50 in data set [23] of 85.4 nM.
In data set [23] (pc-3), `CSCC[C@@H](NC(=O)[C@H](CC(C)C)NC(=O)[C@@H](Cc1c[nH]cn1)NC(=O)CNC(=O)[C@H](NC(=O)[C@H](C)NC(=O)[C@@H](Cc1c[nH]c2ccccc12)NC(=O)[C@H](CCC(N)=O)NC(=O)CCCCCNC(=O)CC[C@H](NC(=O)COCCOCCOCCNC(=O)c1ccc(F)cc1)C(=O)NCCCC[C@H]1NC(=O)[C@@H](CCCNC(=N)N)NC(=O)CNC(=O)[C@@H](CC(=O)O)NC(=O)[C@H](Cc2ccc(O)cc2)NC1=O)C(C)C)C(N)=O` came in with an IC50 of 73.3 nM.

These data come from ChEMBL document CHEMBL1139378, “Dual integrin and gastrin-releasing peptide receptor targeted tumor imaging using 18F-labeled PEGylated RGD-bombesin heterodimer 18F-FB-PEG3-Glu-RGD-BBN” (J Med Chem, 2009).
